Measurements as given in ChEMBL document CHEMBL4680064, “Natural product inspired optimization of a selective TRPV6 calcium channel inhibitor” (RSC Med Chem, 2020).
Calls of active or inactive are those of the source. No cut-off for these calls is given here.

Tests used:
[1] = test system: MDA-MB-231; assay: Antiproliferative activity against human MDA-MB-231 cells assessed as cell growth inhibition at 0.4 to 100 uM after 6 days by XTT assay; format: cell-based; details: mda-mb-231, 144 h, dose 0.4-100 µM, time 6 day
In short: (§1)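 Cells grown in RPMI with 10% FBS, 2 mM L-glutamine, penicillin/streptomycin and 1% non-essential amino acids. Seeded at 5 x 10³ cells/well and left 24 h at 37 °C, then treated at 100 μM to 0.4 μM. Exposure 6 days at 37 °C with fresh treatment medium every 48 h. Doxorubicin 10 μM and DMSO 0.01% served as controls. XTT with 1.25% PMS for 2 h; absorbance at 450 minus 650 nm, as % viable versus DMSO. Curves fitted by four-parameter non-linear regression. Mean ± SEM, n = 3/concentration, ≥3 independent experiments.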

[2] = target: Kappa-type opioid receptor (Homo sapiens, UniProt P41145); assay: Inhibition of human kappa-opioid receptor at 10 uM
[3] = target: Mu-type opioid receptor (Homo sapiens, UniProt P35372); assay: Inhibition of human mu-opioid receptor at 10 uM
[4] = Inhibition of rat L-type calcium channel (verapamil site) at 10 uM
[5] = target: T1, Muscarinic acetylcholine receptor M1 (Homo sapiens, UniProt P11229); assay: Inhibition of human muscarinic M1 receptor at 10 uM
T1 sequence (P11229 whole entry): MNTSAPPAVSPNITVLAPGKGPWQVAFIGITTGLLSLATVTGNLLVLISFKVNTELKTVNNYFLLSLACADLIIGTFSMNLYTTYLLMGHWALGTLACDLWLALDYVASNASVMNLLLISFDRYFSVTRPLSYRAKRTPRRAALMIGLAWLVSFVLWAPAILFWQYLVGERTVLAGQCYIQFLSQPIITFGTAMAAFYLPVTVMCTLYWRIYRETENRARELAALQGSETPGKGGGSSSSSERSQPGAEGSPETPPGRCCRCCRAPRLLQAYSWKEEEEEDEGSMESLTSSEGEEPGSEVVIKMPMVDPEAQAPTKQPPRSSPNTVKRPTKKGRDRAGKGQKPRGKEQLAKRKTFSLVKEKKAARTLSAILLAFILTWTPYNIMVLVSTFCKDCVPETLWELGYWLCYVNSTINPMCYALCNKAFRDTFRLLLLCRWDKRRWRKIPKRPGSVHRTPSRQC

[6] = target: T2, D(4) dopamine receptor (Homo sapiens, UniProt P21917); assay: Inhibition of human dopamine D4.4 receptor at 10 uM
T2 sequence (P21917 whole entry): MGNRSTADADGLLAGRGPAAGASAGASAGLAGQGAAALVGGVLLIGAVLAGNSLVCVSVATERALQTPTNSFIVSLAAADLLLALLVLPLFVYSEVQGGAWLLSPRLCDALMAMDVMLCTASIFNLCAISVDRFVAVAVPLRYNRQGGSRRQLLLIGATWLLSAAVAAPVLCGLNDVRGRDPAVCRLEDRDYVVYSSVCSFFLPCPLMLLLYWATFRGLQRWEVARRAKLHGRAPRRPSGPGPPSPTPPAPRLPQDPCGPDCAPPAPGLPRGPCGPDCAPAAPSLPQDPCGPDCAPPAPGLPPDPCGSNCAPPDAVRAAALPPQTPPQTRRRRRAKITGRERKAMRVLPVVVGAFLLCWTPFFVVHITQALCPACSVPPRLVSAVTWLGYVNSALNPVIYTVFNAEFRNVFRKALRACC

[7] = target: Voltage-gated inwardly rectifying potassium channel KCNH2 (Homo sapiens, UniProt Q12809); assay: Inhibition of human ERG at 10 uM
[8] = test system: T47D; assay: Antiproliferative activity against human T47D cells assessed as cell growth inhibition at 0.4 to 100 uM after 6 days by XTT assay; format: cell-based; details: human, t47d, 144 h, 100 µM; dose 0.4-100 µM, time 6 day; in short: as §1
[9] = test system: SK-OV-3; assay: Antiproliferative activity against human SK-OV-3 cells assessed as cell growth inhibition at 0.4 to 100 uM after 6 days by XTT assay; format: cell-based; details: human, sk-ov-3, 144 h, 100 µM; dose 0.4-100 µM, time 6 day
[10] = test system: HEK293; assay: Antiproliferative activity against wild type human HEK293 cells assessed as cell growth inhibition at 0.4 to 100 uM after 6 days by XTT assay; format: cell-based; details: hek293, 144 h, dose 0.4-100 µM, time 6 day
[11] = target: T3, Transient receptor potential cation channel subfamily V member 6 (Homo sapiens) (UniProt Q9H1D0); assay: Inhibition of human TRPV6 expressed in HEK293 cells assessed as reduction in cadmium induced cytotoxicity by measuring increase in cell survival at 10 uM incubated for 24 hrs by XTT assay; format: cell-based
T3 sequence (whole entry): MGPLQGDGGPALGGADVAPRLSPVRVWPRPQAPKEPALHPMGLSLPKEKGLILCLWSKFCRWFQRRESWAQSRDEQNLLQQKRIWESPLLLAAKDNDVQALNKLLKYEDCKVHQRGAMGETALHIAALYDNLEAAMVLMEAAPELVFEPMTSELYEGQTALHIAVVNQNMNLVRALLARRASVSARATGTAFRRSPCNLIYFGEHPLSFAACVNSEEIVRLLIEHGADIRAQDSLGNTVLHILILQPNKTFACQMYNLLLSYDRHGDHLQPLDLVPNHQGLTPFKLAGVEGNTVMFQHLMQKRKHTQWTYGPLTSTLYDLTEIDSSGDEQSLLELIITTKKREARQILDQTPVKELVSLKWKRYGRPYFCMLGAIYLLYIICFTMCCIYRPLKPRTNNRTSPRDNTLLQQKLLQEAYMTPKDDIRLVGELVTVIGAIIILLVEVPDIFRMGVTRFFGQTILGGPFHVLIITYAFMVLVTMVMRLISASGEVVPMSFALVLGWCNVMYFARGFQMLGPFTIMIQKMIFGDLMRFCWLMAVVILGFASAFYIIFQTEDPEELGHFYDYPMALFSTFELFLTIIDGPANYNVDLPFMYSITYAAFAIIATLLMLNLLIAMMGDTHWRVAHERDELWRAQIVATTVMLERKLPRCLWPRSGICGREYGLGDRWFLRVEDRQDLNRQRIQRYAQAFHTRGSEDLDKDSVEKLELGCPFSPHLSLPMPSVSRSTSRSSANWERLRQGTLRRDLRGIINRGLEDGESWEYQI
In short: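 HEK293 wt or HEK-hTRPV6 cells in DMEM with 10% FBS, glutamine, penicillin/streptomycin and non-essential amino acids. Seeded at 1.5 x 10⁴ cells/well and left 24 h, then given CdCl2 at 50 to 0.05 µM with or without test compound at 1.0 or 10 µM; blank was 0.01% DMSO. Incubation 24 h at 37 °C. XTT/PMS read for 2 h at A450−A650, as % viable versus blank. n = 4/concentration, 2 independent experiments.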

[12] = test system: MCF7; assay: Antiproliferative activity against human MCF7 cells assessed as cell growth inhibition at 0.4 to 100 uM after 6 days by XTT assay; format: cell-based; details: mcf7, 144 h, dose 0.4-100 µM, time 6 day; in short: as §1

Chain of Mu-type opioid receptor (P35372 whole entry): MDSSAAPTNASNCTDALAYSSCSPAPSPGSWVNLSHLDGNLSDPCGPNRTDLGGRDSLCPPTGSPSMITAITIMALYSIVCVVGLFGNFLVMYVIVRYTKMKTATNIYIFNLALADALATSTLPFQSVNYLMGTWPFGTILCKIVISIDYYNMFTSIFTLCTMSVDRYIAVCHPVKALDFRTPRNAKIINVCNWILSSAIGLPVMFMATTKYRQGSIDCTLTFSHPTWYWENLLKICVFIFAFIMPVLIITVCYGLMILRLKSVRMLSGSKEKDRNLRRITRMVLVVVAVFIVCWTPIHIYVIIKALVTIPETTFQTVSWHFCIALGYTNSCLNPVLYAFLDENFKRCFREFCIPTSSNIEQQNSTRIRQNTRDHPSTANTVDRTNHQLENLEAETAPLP
Chain of Voltage-gated inwardly rectifying potassium channel KCNH2 (Q12809 whole entry): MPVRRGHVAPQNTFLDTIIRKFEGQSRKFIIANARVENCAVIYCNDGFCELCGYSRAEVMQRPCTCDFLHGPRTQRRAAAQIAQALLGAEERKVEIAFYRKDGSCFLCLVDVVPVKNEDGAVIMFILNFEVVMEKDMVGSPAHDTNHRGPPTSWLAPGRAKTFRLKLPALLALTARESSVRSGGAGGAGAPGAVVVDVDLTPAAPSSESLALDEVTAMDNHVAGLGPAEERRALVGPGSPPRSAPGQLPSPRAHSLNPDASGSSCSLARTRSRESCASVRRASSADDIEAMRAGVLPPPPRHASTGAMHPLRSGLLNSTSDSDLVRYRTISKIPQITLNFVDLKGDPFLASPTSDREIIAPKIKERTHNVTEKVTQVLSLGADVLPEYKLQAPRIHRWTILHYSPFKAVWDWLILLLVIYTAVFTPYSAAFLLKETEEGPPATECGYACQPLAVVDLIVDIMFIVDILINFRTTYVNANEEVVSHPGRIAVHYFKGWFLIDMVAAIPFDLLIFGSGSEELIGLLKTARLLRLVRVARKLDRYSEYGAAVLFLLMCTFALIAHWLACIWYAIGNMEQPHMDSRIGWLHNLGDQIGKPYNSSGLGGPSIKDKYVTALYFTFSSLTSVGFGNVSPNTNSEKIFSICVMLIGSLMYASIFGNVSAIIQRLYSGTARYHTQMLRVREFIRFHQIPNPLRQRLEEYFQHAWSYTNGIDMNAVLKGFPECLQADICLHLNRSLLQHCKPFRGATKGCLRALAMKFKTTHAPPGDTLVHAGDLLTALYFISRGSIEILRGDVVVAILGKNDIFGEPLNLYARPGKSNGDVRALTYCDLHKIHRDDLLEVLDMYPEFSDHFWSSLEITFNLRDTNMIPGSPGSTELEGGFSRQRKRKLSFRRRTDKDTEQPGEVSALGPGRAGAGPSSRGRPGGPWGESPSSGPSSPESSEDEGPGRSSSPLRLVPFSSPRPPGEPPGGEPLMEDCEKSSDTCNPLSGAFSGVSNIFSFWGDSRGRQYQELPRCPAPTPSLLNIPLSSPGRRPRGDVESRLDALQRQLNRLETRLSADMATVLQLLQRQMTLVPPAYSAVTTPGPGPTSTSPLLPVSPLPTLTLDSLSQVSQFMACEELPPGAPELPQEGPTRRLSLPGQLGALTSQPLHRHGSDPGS
Chain of Kappa-type opioid receptor (P41145 whole entry): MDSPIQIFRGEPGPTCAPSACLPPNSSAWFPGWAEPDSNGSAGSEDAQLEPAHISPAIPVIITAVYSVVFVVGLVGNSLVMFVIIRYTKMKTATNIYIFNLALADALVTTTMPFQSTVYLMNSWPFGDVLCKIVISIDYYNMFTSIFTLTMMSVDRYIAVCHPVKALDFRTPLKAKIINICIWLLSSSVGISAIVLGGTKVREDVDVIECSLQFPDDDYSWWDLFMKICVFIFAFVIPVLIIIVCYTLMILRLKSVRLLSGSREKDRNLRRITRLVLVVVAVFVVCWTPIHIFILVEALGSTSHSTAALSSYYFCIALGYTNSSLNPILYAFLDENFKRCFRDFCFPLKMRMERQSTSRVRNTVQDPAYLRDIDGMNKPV

Compound: O=c1ccc(CN2CCN([C@H]3CC[C@@](O)(c4cccc(C(F)(F)F)c4)CC3)CC2)c[nH]1
- Activity [1]: Non-Toxic
- inhibition (INH) [2]: Not Active
- inhibition (INH) [3]: Not Active
- inhibition (INH) [4]: Not Active
- inhibition (INH) [5]: Not Active
- inhibition (INH) [6]: Not Active
- inhibition (INH) [7]: Not Active
- Activity [8]: Non-Toxic
- Activity [9]: Non-Toxic
- Activity [10]: Non-Toxic
- inhibition [11]: Active
- Activity [12]: Non-Toxic
